The list is a sample of the results.
Apaf-1 act: activators of human Apaf-1 apoptosome; O14727; Apaf-1 apoptosome caspase-3 activation, DEVD-Rh110 fluorescence; stronger effect = lower value; activity change, negative = activation, % at 20 µM; hit rate 0.31% among 330,000;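 active = activity change at or below -40% at 20 µM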
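Material: reconstituted apoptosome of Apaf-1, cytochrome c, caspase-9, procaspase-3; times: 30 min preincubation, 50 min reaction, room temperature; measured by: fluorescence, 540 nm emission, 480 nm excitation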
Rh110 interf act: Rh110 signal interference in Apaf-1 activator counter-screen; shares compounds with Apaf-1 act; Rh110 fluorescence interference, quenched caspase reaction, Ex480/Em540; fluorescence interference (activity change), % at 20 µM, hits read low; 980 tested, under 10 active; AID 504616;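 active = mean activity change at or below -40% when tested at 20 µM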
Apaf-1 act conf: Apaf-1 (human) activation, single-dose confirmed. hit rate 5% among 980. reconstituted apoptosome caspase-3 activity, DEVD-Rh110 fluorescence; stronger effect = lower value. shares compounds with Apaf-1 act. AID 504617. activity change, negative = activation, % at 20 µM;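 active = mean activity change at or below -40%, meaning activation of 40% or more, at 20 µM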
Fluor interf act: counter-screen for Apaf-1 activators: fluorescence interference, dose response. shares compounds with Apaf-1 act. fluorescence interference counterscreen, Apaf-1 activator assay. EC50, µM. 55 tested, under 10 active; call rule not given here
Large screens that a line does not name were inactive (follow-up assays come after a bar, where shown).

COc1ccc(N2CCCn3c2nc2c3c(=O)n(Cc3ccc(C)cc3)c(=O)n2C)c(OC)c1	Apaf-1 act -100 | Rh110 interf act inactive | Apaf-1 act conf inactive
COc1cc(N)c(Cc2nccc3cc(OC)c(OC)cc23)cc1OC	none
COc1ccc(C2=C(CN(C)C)C(c3ccccc3)c3ccccc3O2)cc1 (configuration not stated)	none
O=C1C(=O)c2ccccc2C(O)=C1CCCCl	none
CCOC(=O)N1CCN(C2=C(NS(=O)(=O)c3ccccc3)C(=O)c3ccccc3C2=O)CC1	none
CCN(CC)CCn1c(SCC(=O)Nc2ccc3c(c2)CCC3)nc2ccccc2c1=O	none
COc1ccc(-n2c3nc4ccccc4nc3c3c(=N)oc(C)nc32)cc1	none
Cc1ccc2c(c1)C(=O)C(=O)N2Cc1ccc(Cl)cc1	none
CC1CCCCN1S(=O)(=O)c1ccc(C(=O)N(CCCN(C)C)c2nc3ccc(Br)cc3s2)cc1 (configuration not stated)	none
COC(=O)c1[nH]c(=O)c2ccccc2c1O	none
O=C(c1ccc(OCCN2CCCCC2)cc1)c1c(-c2ccc(O)cc2)sc2cc(O)ccc12	none
CN(C)CCCN(C(=O)c1ccc(S(=O)(=O)N2CCCCC2)cc1)c1nc2cc3c(cc2s1)OCO3	none
COC(=O)c1sccc1NC(=O)c1c(C)noc1C	Apaf-1 act -653.9 | Rh110 interf act inactive | Apaf-1 act conf inactive
CCC12CCCN3CCc4c(n(c5ccccc45)C(O)(C(=O)OC)C1)C32 (configuration not stated)	none
O=C(NCCC(=O)N1CCN(c2cccc(Cl)c2)CC1)c1ccc(Br)cc1	none
Nc1ccc(C(=O)O)cc1	none
C=CCNC(=O)CN(c1cccc(Br)c1)S(C)(=O)=O	Apaf-1 act -56 | Rh110 interf act inactive | Apaf-1 act conf inactive
NCCCS(=O)(=O)O	none
C#CCOCCOCCOCCNc1nc(N2CCN(C(=O)[C@H](CCCCN)n3cc([C@@H](N)[C@H](C)CC)nn3)CC2)nc(N2CCN(C(=O)[C@H](CCC(=O)O)n3cc([C@@H](N)CCCCN)nn3)CC2)n1	none
O=C(c1cccc(S(=O)(=O)NCc2ccccc2)c1)N1CCN(c2cccc(C(F)(F)F)c2)CC1	none
C#CCOCCOCCOCCNc1nc(N2CCN(C(=O)CCCCCCCCCCNC(=O)[C@H](CO)n3cc(CCCSC)nn3)CC2)nc(N2CCN(C(=O)CCCCCCCCCCNC(=O)[C@H](CCCN=C(N)N)n3cc(C[C@@H](C)CC)nn3)CC2)n1	none
CCCCCCCCCC[N+](C)(C)CC/C=C1/c2ccccc2Sc2ccc(Cl)cc21	none
CCCCCCSc1ccc(-c2nc3ccc(C)cn3c2NCc2ccccc2)cc1OC	none
C=CCN1C(=O)C2(OCCCO2)c2ccccc21	Apaf-1 act -42 | Rh110 interf act inactive | Apaf-1 act conf inactive
Cc1noc(C)c1C(=O)OC(C(=O)NC1CCCC1)c1ccc(F)cc1 (configuration not stated)	Apaf-1 act -52 | Rh110 interf act inactive | Apaf-1 act conf inactive
Cc1cc(Br)ccc1OCCCCN1CCC(C)CC1	Apaf-1 act -57.2 | Rh110 interf act inactive | Apaf-1 act conf inactive
CCOc1ccc(/C=N/OCC(=O)Nc2cc(S(=O)(=O)N3CCOCC3)ccc2OC)cc1	Apaf-1 act -55 | Rh110 interf act inactive | Apaf-1 act conf inactive
Cc1[nH][nH]c(=O)c1C(c1ccc(-c2ccc(F)cc2)o1)c1c(C)[nH][nH]c1=O	none
Cc1ccccc1NC1=C/C(=N\S(=O)(=O)c2cccs2)c2ccccc2C1=O	none
O=S(=O)(Nc1ccc(S(=O)(=O)Nc2ncccn2)cc1)c1ccccc1	Apaf-1 act -510 | Rh110 interf act inactive | Apaf-1 act conf inactive
COC(=O)c1ccc(C(=O)OC)c(NC(=O)CN2CCN(c3ccccc3)CC2)c1	Apaf-1 act -190.9 | Rh110 interf act inactive | Apaf-1 act conf inactive
CCC(=O)OCCNc1cc(Sc2nc3ccccc3s2)c2nonc2c1[N+](=O)[O-]	none
COc1cccc(CNC(=O)CN2C(=O)COc3ccc(S(=O)(=O)N4CCCC4)cc32)c1	Apaf-1 act -82 | Rh110 interf act inactive | Apaf-1 act conf inactive
Cc1c(CCOC(=O)c2ccc(Cl)cc2Cl)sc[n+]1CC(=O)c1ccc(Br)cc1	none
COc1ccc(OCc2cc(C(=O)N3CCSCC3)no2)c(Cl)c1	Apaf-1 act -153 | Rh110 interf act inactive | Apaf-1 act conf inactive
C[n+]1ccccc1/C=N/O	none
Cc1ccc(-n2nnnc2SCC(=O)N2CCNC2=O)cc1C	Apaf-1 act -448 | Rh110 interf act inactive | Apaf-1 act conf inactive
C(=N\c1c(-c2ccccc2)nc2n1CCS2)/c1ccccc1	none
CCCCOc1ccc(C(=O)NCC(=O)NCC(c2cccs2)N2CCOCC2)cc1 (configuration not stated)	none
NCCN1CCN(S(=O)(=O)c2ccc([N+](=O)[O-])cc2)C=C1c1ccc(Cl)cc1	none
CC1CCCC(NC(=O)COC(=O)c2ccc([N+](=O)[O-])s2)C1C (configuration not stated)	none
CCCCCCc1cc2cc(-c3nnc(-c4ccccc4OC)o3)c(=O)oc2cc1O	none
O=C(OCC(=O)c1c[nH]c2ccccc12)c1cc(Br)ccc1O	Apaf-1 act -339 | Rh110 interf act inactive | Apaf-1 act conf inactive
O=C1CCN(Cc2ccccc2)C=C1c1ccc(Cl)cc1	none
COc1cc2c3nnc(-c4ccc(F)cc4)c-3cn(Cc3cccc(C)c3)c2cc1OC	none
COc1ccc(Oc2nnc(-c3ccc(C)cc3)c3ccccc23)cc1	Apaf-1 act -172.1 | Rh110 interf act inactive | Apaf-1 act conf inactive
COc1ccc(CCNc2nc(-c3ccc(F)cc3)c(CC(=O)O)s2)cc1OC	Apaf-1 act -162 | Rh110 interf act inactive | Apaf-1 act conf inactive
CN1CCc2c(sc(NC(=O)c3ccc(C(=O)c4ccccc4)cc3)c2C(N)=O)C1	none
CC(C)=C1C2C=CC1C1C(=O)N(c3ccc4c(c3)OCO4)C(=O)C21 (configuration not stated)	Apaf-1 act -71 | Rh110 interf act inactive | Apaf-1 act conf inactive
O=C1C2C3C=CC(CC3)C2C(=O)N1c1cccc(C(F)(F)F)c1 (configuration not stated)	Apaf-1 act -120 | Rh110 interf act inactive | Apaf-1 act conf inactive
Cc1cc(NC(=O)CCC(=O)N(CC(=O)NCC2CCCO2)Cc2ccc(F)cc2)no1 (configuration not stated)	Apaf-1 act -45 | Rh110 interf act inactive | Apaf-1 act conf inactive
C/C(=C\c1ccccc1)C1Nc2cccc3cccc(c23)N1	none
Cc1cccc(S(=O)(=O)C(C#N)c2nc3ccccc3nc2N2CCCC2)c1 (configuration not stated)	none
N#Cc1ccccc1OCC(=O)OCC(=O)N1CCCC1	Apaf-1 act -110 | Rh110 interf act inactive | Apaf-1 act conf inactive
Cc1cc(N2CCN(c3ccc([N+](=O)[O-])c4cccnc34)CC2)c2ccccc2n1	none
